Assay outcomes deposited in PubChem by several laboratories.
Rce1 inh – yeast Rce1p protease inhibitors, primary screen, biochemical, fluorescence, cell-free homogeneous; CAAX prenyl protease 2 (Saccharomyces cerevisiae (strain ATCC 204508 / S288c)), Q03530; yeast membranes, quenched prenylated peptide cleavage fluorescence; calls only; 290,000 compounds, 0.27% hits; AID 2563, 2010;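 active = fall in fluorescence gain of 50% or more versus controls, with final raw signal at or below 3038400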;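 note: plate controls were neutral control wells for no effect and wells lacking membranes for full effect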
Runt-SMMHC FRET – inhibitors of RUNX1 Runt–CBFb-SMMHC binding, primary screen, biochemical, FRET, Cerulean-Runt, Venus-CBFb-SMMHC, uHTS | Runt-related transcription factor 1 (Homo sapiens) + Core-binding factor subunit beta … | inhibition, % at 20 µM | 220,000 compounds, 0.74% hits | Cerulean-Runt/Venus-CBFb-SMMHC FRET ratio 530/480, 1 h | AID 1434, 2008;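 active = mean inhibition across duplicate retests at 20 µM reaching about 50%, limit read from the data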;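 note: 0% = DMSO wells and 100% = wells with excess untagged CBFb-SMMHC; inhibitors lower the FRET ratio by blocking Runt binding to CBFb-SMMHC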
RanGTP-Imp inh – inhibitors of RanGTP-importin-beta interaction, primary screen, biochemical, FRET, CFP-Ran, YFP-importin-beta, homogeneous; Ran GTPase (GTP-bound) - importin-beta complex; 300,000 compounds, 1.1% hits; cell-free CFP-Ran/YFP-importin-beta FRET ratio; inhibition, % (concentration not given with the values);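 active = more than half of the replicate wells show a fall in the fluorescence ratio signal beyond about 16%, limit read from the data, passing the limit was not always enough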;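 note: 0% = DMSO wells and 100% = Ran loaded with GDP instead of GTP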
Platelet DG rel – inhibitors of platelet dense granule secretion, primary screen, cell-based, MLPCN, human platelets | inhibition, %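 (compounds screened at 7.5 µM in platelet-rich plasma)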 | 300,000 compounds, 0.22% hits | AID 1663, 2009 | human platelet-rich plasma, SFLLRN dense granule ATP release, luminescence;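 active = mean replicate score, as percent of positive control, at or above 50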
Runt-CBFb FRET – inhibitors of RUNX1 Runt–CBFb binding, primary screen, biochemical, FRET, Cerulean-Runt, Venus-CBFb, uHTS. inhibition, % at 20 µM. AID 1496, 2009. 220,000 compounds, 0.46% hits. Runt-related transcription factor 1 (Homo sapiens) + Core-binding factor subunit beta …. Cerulean-Runt/Venus-CBFb FRET ratio 530/480, 1 h;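 active = inhibition over about 50% at 20 µM in the single-dose screen, limit read from the data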;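 note: 0% = DMSO wells and 100% = excess unlabeled CBFb competitor control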
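Schedule: protein complex preformed 1 h, compound exposure 1 h, room temperature, dark; test system: Cerulean-labeled Runt domain protein; amount: 100 nM per protein; buffer or medium: Tris 50 mM pH 7.5, KCl, K2SO4, 0.01% BSA; read-out: loss of energy transfer signal; detection: FRET fluorescence; controls: 5 µM unlabeled CBFb as full-inhibition high control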
YIC counter – YIC intramolecular FRET probe signal interference, dose response, counter-screen for RanGTP-importin-beta inhibitor project, biochemical, fluorescence FRET; shares compounds with RanGTP-Imp inh; 1,000 compounds, 40% hits; Purified YIC probe, intramolecular FRET ratio YFP/CFP; IC50, µM;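 active = fitted half-maximal inhibitory concentration no more than tenfold above the top dose tested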
* = called active by the depositor; i = inactive; · = not tested or not shown. Rows were chosen to be rich in hits. Some 1.8% of all compounds tested hit in one or more screens of this group.

SMILES	Rce1 inh	Runt-SMMHC FRET	RanGTP-Imp inh	Platelet DG rel	Runt-CBFb FRET	YIC counter
CCOc1ccccc1-c1nc(CN2CCCN(C(=O)c3ccco3)CC2)c(C)o1	i	·	4	-3	·	·
Cc1ccc(NC(=O)c2snc3ccc(Cl)cc23)cc1C	i	-6	-3	-4	-7	·
Cn1c(=O)cc(OCCCC(=O)NCc2ccccn2)c2ccccc21	i	0	23*	0	-6	>50
CC1=C(C(=O)OCC2CCCO2)C(c2ccccc2OC(C)C)C2=C(CC(c3ccco3)CC2=O)N1 (stereo not given)	·	103*	28*	-1	43	6.9*
CCOC(=O)C1CCN(c2cc(=O)n(C3CCCCC3)c(=O)[nH]2)CC1	i	3	51*	-6	-2	>50
COc1cccc(C(=O)/C=C/Nc2cc(C)ccc2O)c1	i	-32	30*	13	-6	>50
CN1CCCC1CCNc1ccc2sc3ccccc3c(=O)c2c1 (stereo not given)	i	·	-193	2	·	·
Cc1ccc(NC(=O)CNC(=O)CC23CC4CC(CC(C4)C2)C3)c(O)c1	i	·	2	-18	·	·
COc1ccc2[nH]c3c(N4CCc5ccccc5C4)ncnc3c2c1	i	-5	2	11	-1	·
N#C/C(=C\N1CCN(Cc2ccc3c(c2)OCO3)CC1)c1nc2ccccc2s1	i	3	20*	4	0	>50
CCc1cc(=O)oc2c(CN3CCN(C)CC3)c(O)ccc12	i	·	4	6	·	·
COc1ccc(N2C(=O)CC(C#N)=C2N)cc1	i	-7	18*	-1	-4	>50
CCN1CCc2nc(NC(=O)CC(c3ccccc3)c3ccccc3)sc2C1	i	60*	31*	0	6	16*
COc1ccc(C(=O)O)cc1S(=O)(=O)N(C)C	i	-1	26*	14	0	>50
O=C(O)c1cn(Cc2cccnc2)c(=O)c2ccccc12	i	1	18*	13	-1	>50
CC(=O)c1ccc(-c2cccs2)s1	i	143*	19*	25	78*	29*
CCN(CC)CCCNC(=S)N(Cc1cccs1)Cc1cc2cc3c(cc2[nH]c1=O)OCCO3	i	0	22*	-7	-2	>50
COc1ccc(NS(=O)(=O)c2cc3c(cc2C)N(C(C)=O)CCO3)c(OC)c1	i	·	2	4	·	·
Cc1ccc(-c2cc3nc(-c4ccccc4)cc(N4CCC5(CC4)OCCO5)n3n2)cc1	i	-3	29*	6	-5	5.6*
O=S(=O)(Cc1ccc(Cl)cc1)Nc1ccc2c(c1)OCO2	i	28	19*	20	-1	>50
CCN(CC)c1ccc(S(=O)(=O)N2CCOCC2)cc1NC(=O)CN1C(=O)NC2(CCC(C)CC2)C1=O (stereo not given)	i	·	1	-1	·	·
CCc1cccc(OCC(O)Cn2c(N3CCCCC3)nc3c2c(=O)[nH]c(=O)n3C)c1 (stereo not given)	i	·	-2	-3	·	·
Cn1ccnc1SCC(=O)c1ccc([N+](=O)[O-])cc1	i	1	-1	2	12	·
CCOC(=O)C1=C(N)Oc2ccc3ccccc3c2C1c1ccc(O)c(OC)c1 (stereo not given)	i	·	29*	7	·	>50
COc1ccc(OC(=O)C2CC(=O)N(c3ccc(C)cc3)C2)cc1 (stereo not given)	·	5	22*	-2	-2	>50
O=C(Nc1ccc(N2CCN(C(=O)c3ccccc3F)CC2)cc1)c1cncc(Br)c1	i	·	10	6	·	·
Cc1ccc2nc(NC(=O)C3CCCN(S(=O)(=O)c4cnc[nH]4)C3)sc2c1 (stereo not given)	i	-5	-3	2	-1	·
Cc1ccc(Nc2cc(C)nn2-c2nc(C)cc(=O)[nH]2)cc1	i	-4	3	-4	·	·
